Screens as filed in PubChem BioAssay.
The list is not random: actives were taken first. Their share in the collection is about 2.9%.
SIAE primary: human SIAE inhibition, primary screen. SIAE FP-Rh probe binding, fluorescence polarization. inhibition, % at 9.66 µM. 0.69% of 370,000 active. Q9HAT2;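 active means inhibition above a cutoff: mean of compounds within the control limits plus 3 SD of those, cut at about 17% in these data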
TCR CD3 inh: blocks the human TCR-CD3 interaction. inhibition, % at 9.4 µM. TAMRA-labeled TCR probe fluorescence, biochemical. 0.37% of 360,000 active. AID 651800; in the data active means inhibition above about 19%;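 further: recombinant mutant TCR 2C K166C tagged with TAMRA read by polarization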
HTRA1 inhibitor: blocks human HTRA1 serine peptidase | recombinant HTRA1, FP-rhodamine activity-based probe, fluorescence polarization | inhibition, % at 5.96 µM | 0.5% of 340,000 active | AID 504803; in the data active means inhibition above about 36%
PAD4 inh: blocks human protein arginine deiminase 4; recombinant PAD4, RCA probe fluorescence polarization; inhibition, % at 6.36 µM; 0.41% of 330,000 active;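 active means percent inhibition above a cutoff equal to the mean of all tested compounds plus 3 SD, cut at about 15% in these data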
Target sequence (Q9UM07 whole entry, looked up): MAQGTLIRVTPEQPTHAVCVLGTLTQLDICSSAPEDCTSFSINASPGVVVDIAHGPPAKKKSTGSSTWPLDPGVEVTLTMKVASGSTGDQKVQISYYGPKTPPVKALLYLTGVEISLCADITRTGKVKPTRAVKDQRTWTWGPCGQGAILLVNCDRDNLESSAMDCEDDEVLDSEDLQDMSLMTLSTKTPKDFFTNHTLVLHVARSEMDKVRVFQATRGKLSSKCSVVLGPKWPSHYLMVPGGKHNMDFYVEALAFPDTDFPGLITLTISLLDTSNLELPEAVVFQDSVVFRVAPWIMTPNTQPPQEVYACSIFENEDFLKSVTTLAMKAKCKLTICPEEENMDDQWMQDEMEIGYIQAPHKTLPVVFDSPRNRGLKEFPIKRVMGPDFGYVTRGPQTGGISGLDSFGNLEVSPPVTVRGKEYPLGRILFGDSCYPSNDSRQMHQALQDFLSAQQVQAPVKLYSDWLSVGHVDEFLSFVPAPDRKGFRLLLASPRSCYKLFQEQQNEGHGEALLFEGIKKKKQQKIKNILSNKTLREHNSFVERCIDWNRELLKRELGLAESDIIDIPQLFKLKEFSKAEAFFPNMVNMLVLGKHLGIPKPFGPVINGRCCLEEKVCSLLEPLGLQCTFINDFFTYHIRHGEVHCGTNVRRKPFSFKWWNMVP
PRMT1 inh: blocks human protein arginine methyltransferase 1; inhibition, % at 2.79 µM; 1.3% of 370,000 active; Q99873; recombinant PRMT1, activity-based probe fluorescence polarization;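 active means inhibition above about 21% made by adding two undisclosed values, limit read from the data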
ABHD4 inh: ABHD4 (mouse) inhibition, primary FP screen; Q8VD66; purified mABHD4, FP-Rh probe fluorescence polarization; 0.54% of 370,000 active; inhibition, % at 8.92 µM;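 active means inhibition exceeding the mean over every tested compound plus 3 SD, cut at about 30% in these data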
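Doses – 8.92 µM, single dose · Material – wild-type mouse ABHD4 protein · Replication – single well per compound (singlicate) · Measure – percent inhibition of probe binding, normalized to plate controls · Schedule – 45 min compound pre-incubation plus 60 min probe step, 25 °C · Detection – fluorescence polarization with parallel and perpendicular emission, 525/598 nm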
mABHD4 conf: confirmation of mouse ABHD4 inhibitors | shares compounds with ABHD4 inh | inhibition, % at 8.92 µM | purified mABHD4, FP-Rh probe fluorescence polarization | AID 720658 | 55% of 1,800 active;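 active means mean inhibition across replicates above the hit cutoff set in the primary screen, cut at about 30% in these data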
Hits are given with their value; . = inactive; / = no result given; ! = not confirmed by another sample.

SMILES	SIAE primary	TCR CD3 inh	HTRA1 inhibitor	PAD4 inh	PRMT1 inh	ABHD4 inh	mABHD4 conf
O=C(c1cc([N+](=O)[O-])ccc1Cl)N1CCN(c2ccc([N+](=O)[O-])cc2)CC1	.	.	.	.	.	39.9	.
O=C(NCc1ccccc1)OC1CC2CC1[C@H]1CCCCN1C2 (some centres undefined)	.	/	/	/	.	.	/
COc1cc(/C=C2\SC(=O)N(c3cccc(Cl)c3)C2=O)cc([N+](=O)[O-])c1O	.	.	.	/	.	37	41
CC(=O)c1ccc(NC(=O)CSc2nnc(-c3ccco3)c(-c3ccco3)n2)cc1	.	.	.	.	73.3	45.1	29.5
CC1CC(C)C(=O)C(C(CC2CC(=O)NC(=O)C2)OC(=O)CC(=O)c2ccccc2)C1 (centres undefined)	.	.	.	/	.	60	.
O=C(NN=Cc1ccc(O)cc1O)c1ccccc1NS(=O)(=O)c1cccs1	.	.	.	.	.	32.6	35.9
O=C(O)C1CCN(S(=O)(=O)c2ccc3[nH]ccc3c2)CC1	.	.	.	/	.	30	.
C=CCOC(=O)N[C@H](c1ccc(-c2ccccc2)cc1)[C@H](C)/C=C/CC(=O)OC	.	/	/	/	.	.	/
O=C(NCCc1ccc(Cl)cc1)c1ccc2c(=O)[nH]c3c(C(=O)NCC4CCCO4)sc(=S)n3c2c1 (centres undefined)	.	.	/	/	.	35.7	33.0
COCc1cc(CN2CCCC2)c(O)c2ncccc12	.	.	.	.	.	.	/
O=C1NCN(c2ccccc2)C12CCN(CCCC(c1ccc(F)cc1)c1ccc(F)cc1)CC2	.	.	.	.	.	31.9	37.0
COc1ccc(CNCc2cc3c(cc2[N+](=O)[O-])OCO3)cc1	.	.	.	.	.	33	.
CC(=O)c1ccc(N2CCN(C(=O)c3ccc4c(=O)[nH]c5c(C(=O)NC6CCCC6)sc(=S)n5c4c3)CC2)cc1	.	.	/	/	.	34.4	.
CCc1ccc(C(=O)NC(=S)Nc2ccc(N3CCOCC3)cc2)cc1	.	.	.	.	.	.	/
Cc1cc(C)cc(NCc2cc3c(cc2[N+](=O)[O-])OCO3)c1	.	.	.	.	.	31	.
Cc1ccn2c(NCc3ccccc3)c(-c3cccc(SC4CCCCC4)c3)nc2c1	.	.	.	.	.	30.1	30.9!
CCOC(=O)C1CCN(C2=C(NS(=O)(=O)c3ccc(Cl)cc3)C(=O)c3ccccc3C2=O)CC1	.	.	.	.	.	40.5	57.8
O=C(Nc1cccnc1)c1ccc2nc(-c3ccccc3)c(-c3ccccc3)nc2c1	.	.	.	.	.	.	/
COc1ccc(NC(=O)c2cc3ccccn3n2)cc1	.	.	.	.	.	.	/
CCOC(=O)C1=C(c2ccccc2)OC(N)=C(C#N)C1c1ccc(Cl)s1 (centres undefined)	.	.	.	.	.	.	/
c1ccc(-c2csc(Nc3ccc4c(c3)OCO4)n2)cc1	.	.	/	/	.	31	.
CCCCNc1c(-c2ccc(SC(C)CC)cc2)nc2ccccn12 (centres undefined)	.	.	.	.	.	40.5	69.2
CCOC(=O)[C@@]12CCCC=C1N(CCc1ccc(Cl)cc1)C(=O)[C@H]2CC(=O)N1CCOCC1	.	/	/	/	.	.	/
CC(C)(C)c1ccc(-c2nnc(SCC3CCCCO3)n2-c2ccc(Cl)cc2)cc1 (centres undefined)	.	/	/	/	.	.	/
COc1ccc(OC)c(C2CC(=O)N3CN(c4ccccc4)CSC3=C2C#N)c1 (centres undefined)	.	.	.	.	.	.	/
SMILES	SIAE primary	TCR CD3 inh	HTRA1 inhibitor	PAD4 inh	PRMT1 inh	ABHD4 inh	mABHD4 conf
Oc1ccc(N2CCN(Cc3cc4c(cc3Br)OCCO4)CC2)cc1	.	.	.	.	23	34	.
COC(=O)c1ccc(N2C(=O)CC(N(C)CCc3ccc(OC)c(OC)c3)C2=O)cc1 (centres undefined)	.	.	.	.	.	.	/
OC(CCN1CC2CCC(CC2)C1)(Cc1ccccc1)c1ccco1 (centres undefined)	.	.	.	/	.	37	.
CN1C(=O)C[C@@](C#N)(C(=O)NCc2ccc3c(c2)OCO3)[C@H]1c1ccccc1	.	/	/	/	.	.	/
CCCCCC(=O)NC1CCCCN(Cc2cccc(Cl)c2)C1=O (centres undefined)	.	/	/	/	.	.	/
NCCC(=O)Nc1ccc(Cl)cc1C(=O)c1ccc[nH]1	.	/	/	/	.	.	/
O=C(COC(=O)c1ccc(Br)o1)NCCCc1ccccc1	.	.	.	.	.	.	/
Cc1ccc(NC(=O)C2CCCN(c3nnc(-n4cccc4)s3)C2)cc1C (centres undefined)	.	/	/	/	.	.	/
O=c1cc(-c2ccc(C3CCCCC3)cc2)[nH][nH]1	.	.	.	.	.	.	/
CC(=O)Nc1ccc(C=NNc2ccc(S(=O)(=O)Nc3ccccc3C(=O)O)cc2[N+](=O)[O-])cc1	.	.	.	.	.	54.9	76.9
Cc1ccc(C(=O)NNC2=Nc3cccc4cccc2c34)cc1	.	.	.	.	.	30.0	.
COC(=O)C1CN(Cc2cn(Cc3ccc(F)cc3)nn2)CCS(=O)(=O)N1Cc1ccccc1 (centres undefined)	.	/	/	/	.	.	/
O=C(/C=C/c1ccco1)N1CCC(Cc2ccccc2)CC1	.	.	.	.	.	.	/
O=c1[nH]n2c(=O)c3c([nH]c2c1N=Nc1cccc(C(F)(F)F)c1)CCCC3	.	.	.	.	.	59	66
CC(C)C[C@@H]1COc2cc(Br)ccc2S(=O)(=O)N1Cc1cn(CCC2OCCCO2)nn1	.	/	/	/	.	.	/
Nc1ccc(C(=O)Nc2nc3ccccc3s2)cc1	.	.	.	.	.	.	/
O=C(NCCc1ccccc1)c1ccc2c(=O)[nH]c3c(C(=O)NCC4CCCO4)sc(=S)n3c2c1 (centres undefined)	.	.	.	.	.	50.0	36.1
O=C(N/N=C/c1ccncc1)c1cc2ccccc2cc1O	.	.	.	/	.	42.6	.
CCN(C(=S)NC(=O)c1ccco1)c1cccc2ccccc12	.	.	.	.	.	35.6	.
CC1CCN(c2ccc(C(=O)O)cc2NS(=O)(=O)c2ccccc2[N+](=O)[O-])CC1	.	/	/	/	.	43.9	42.3
O=C(OCCN1CCN(C2CN(Cc3cn(Cc4ccccc4F)nn3)S(=O)(=O)C2)CC1)c1cc2ccccc2o1 (centres undefined)	.	/	/	/	.	.	/
CC1CCCC(C)N1C(=O)COC(=O)CCC(=O)c1cccs1 (centres undefined)	.	.	.	.	.	60	.
CCCCCCC1CC(CCc2nc(=S)[nH][nH]2)C(=O)O1 (centres undefined)	.	.	.	.	.	.	/
O=C(COc1ccccc1Cl)NC(=S)Nc1ccccc1N1CCCC1	.	.	.	.	.	41	.
